Bioassay records as filed in PubChem.
KCNQ1 block: blocks the human KCNQ1 potassium channel; P51787; AID 2642; B-score at 10 µM; hit rate 1.3% among 310,000; CHO-K1 KCNQ1, FluxOR thallium flux fluorescence; stronger effect = higher value;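 active = compounds whose thallium flux B-score, printed positive for inhibition, exceeds three library SD while starting fluorescence stays within three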;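 also: channel opened by potassium depolarization with thallium stimulus after 20 min compound exposure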
Target sequence (P51787 whole entry, looked up): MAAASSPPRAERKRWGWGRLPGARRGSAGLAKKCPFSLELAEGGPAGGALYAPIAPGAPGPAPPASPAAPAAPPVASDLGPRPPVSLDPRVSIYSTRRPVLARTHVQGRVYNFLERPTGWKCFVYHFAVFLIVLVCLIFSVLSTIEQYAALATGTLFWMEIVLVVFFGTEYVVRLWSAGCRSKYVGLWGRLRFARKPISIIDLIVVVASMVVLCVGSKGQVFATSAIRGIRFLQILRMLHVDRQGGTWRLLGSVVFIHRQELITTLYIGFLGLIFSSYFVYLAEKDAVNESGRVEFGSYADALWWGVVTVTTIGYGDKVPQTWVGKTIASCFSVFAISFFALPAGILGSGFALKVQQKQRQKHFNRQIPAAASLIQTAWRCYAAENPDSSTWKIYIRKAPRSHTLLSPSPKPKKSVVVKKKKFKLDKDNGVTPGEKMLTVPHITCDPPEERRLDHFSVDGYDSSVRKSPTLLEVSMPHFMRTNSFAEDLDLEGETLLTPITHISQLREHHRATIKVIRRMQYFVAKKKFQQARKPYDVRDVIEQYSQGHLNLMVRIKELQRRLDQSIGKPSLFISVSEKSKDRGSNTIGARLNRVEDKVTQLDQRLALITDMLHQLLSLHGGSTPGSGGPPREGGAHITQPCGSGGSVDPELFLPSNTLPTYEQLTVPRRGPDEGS
KCC2 mod: modulates chloride dependent transport by human KCC2. B-score of Tl+ flux slope (higher = more flux/activation; lower = inhibition) at 10 µM. KCC2 cells, thallium flux FluoZin-2 fluorescence. AID 1456. hit rate 2.2% among 190,000. Q9H2X9;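 active = thallium flux slope and its plate-corrected score both differing from the plate sample mean at a set confidence after two filtering rounds, in either direction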;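 also: slope of fluorescence scaled to starting intensity during 10 to 20 s after thallium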
KCNK9 inh: human KCNK9 channel inhibition. B-score at 10 µM. HEK293 KCNK9, FluxOR thallium flux fluorescence; stronger effect = lower value. hit rate 1.2% among 310,000;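 active = ratio B-score over 3 SD below the library mean, with starting fluorescence within 5 SD of its mean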;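 also: negative B-score means less thallium flux so channel inhibition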
KCNQ1 act: human KCNQ1 channel potentiation or activation; CHO-K1 KCNQ1, thallium flux FluxOR fluorescence; stronger effect = higher value; B-score at 10 µM; hit rate 0.35% among 310,000; P51787; AID 2648;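 active = fluorescence ratio B-score, a plate-corrected score, at least three library SD, with initial intensity B-score within 5 SD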
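Assay system: stable KCNQ1 CHO-K1 line; medium: assay buffer, equal DMSO in all wells; timing: 90 min dye loading and 20 min compound exposure, both at room temperature; technique: kinetic FluxOR thallium fluorescence, 10-s 1-Hz baseline, 110-s post-stimulus read; read-out basis: B score of baseline-normalized fluorescence ratio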
KCNK3 block: human KCNK3 channel inhibition, primary screen | CHO-KCNK3 thallium flux, FluxOR fluorescence; stronger effect = lower value | B-score at 10 µM | hit rate 0.84% among 340,000 | AID 602410;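 active = B-score under library mean minus 4 SD, starting fluorescence ratio at most library mean plus 5 SD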;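 also: more negative B-score means stronger inhibition of thallium flux through KCNK3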
hERG rescue: compounds protecting human hERG from proarrhythmic drug block | CHO-hERG, FluxOR thallium flux, dofetilide IC70 present | activation (rescue from dofetilide block), less the hit threshold, % at 10 µM | hit rate 0.51% among 310,000;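 active = activation above the mean of controls blocked by dofetilide plus 5 SD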;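 also: thallium influx through hERG after potassium depolarization seen as dye fluorescence rise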
KCC2 sec1: KCC2 (human) modulation, secondary assay; shares compounds with KCC2 mod; HEK293-KCC2, thallium flux, FluoZin2 fluorescence; stronger effect = higher value; normalised thallium flux (F/F0 slope) at 10 µM; hit rate 15% among 3,700; AID 1713;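 active = thallium flux slope above the same plate's solvent-only control mean plus 3 SD; inconclusive = the two replicate wells disagree; inactive = no significant difference from solvent-only control wells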
KCC2 bumet counter: bumetanide-insensitive thallium flux in KCC2 cells with ouabain, counter-screen; shares compounds with KCC2 mod; HEK293-KCC2 + bumetanide/ouabain, thallium flux FluoZin2; stronger effect = higher value; normalized thallium flux at 10 µM; hit rate 49% among 3,700; AID 1714;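 active = thallium entry rate above the same plate's blocked-transporter control wells by more than 3 SD; inconclusive = the two repeat wells disagree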;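 also: raw slope of fluorescence over initial fluorescence between 10 and 20 s after thallium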
KCC2 secondary2: confirmation of human KCC2 transport modulators; shares compounds with KCC2 mod; HEK293-KCC2, thallium flux FluoZin2 fluorescence; actives lie on both sides; F/F0 rise rate, 10–20 s post-thallium; normalized thallium flux at 10 µM; hit rate 23% among 3,700;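 active = thallium flux slope more than 3 SD above or below the plate's solvent-only control mean, mostly below; inconclusive = the two repeat wells disagreed; inactive = no significant shift from solvent-only controls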;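 also: raw slope with 0.1% DMSO as baseline and bumetanide as block control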
HEK293 Tl flux: acts in parental HEK cells, KCC2 counter-screen; shares compounds with KCC2 mod; HEK293 parental cells, thallium flux FluoZin2, ouabain; baseline-ratio fluorescence slope, 10–20 s after thallium; thallium flux rate (normalised fluorescence) at 10 µM; hit rate 46% among 3,700;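 active = thallium flux rate significantly above the same plate's solvent-only control wells, beyond their mean plus 3 SD; inconclusive = the two replicate wells gave conflicting results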
KCC2 ouabain: modulates human KCC2 on retest with ouabain. shares compounds with KCC2 mod. HEK293-KCC2, thallium flux FluoZin2 fluorescence; bidirectional: low = inhibitor, high = activator. raw Tl+ flux slope (below DMSO = inhibition, above = activation) at 10 µM. hit rate 48% among 3,700. AID 1717;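 active = thallium flux slope beyond 3 SD from same-plate DMSO control mean in most replicates, usually higher, sometimes lower; inconclusive = repeat tests gave conflicting results; inactive = no significant difference from controls in most replicates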;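 also: slope of initial-normalized fluorescence between seconds 10 and 20 after thallium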
HEK293 Tl flux2: parental HEK flux effect, counter-screen 2; AID 1718; shares compounds with KCC2 mod; HEK293 parental, thallium flux FluoZin-2 fluorescence slope; hit rate 33% among 3,700; thallium flux slope at 10 µM;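 active = thallium flux slope above the same plate's solvent-control mean plus 3 SD in both duplicate wells; inconclusive = duplicate wells that disagreed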;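 also: run without ouabain in cells lacking the KCC2 cotransporter; slope of fluorescence scaled to its starting value between 10 and 20 s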
Numbers without * were called inactive; i = inactive; ? = inconclusive; . = no result shown. Sampled rows, rich in hits. Any-hit rate of the full collection: about 4.1%.

SMILES | KCNQ1 block | KCC2 mod | KCNK9 inh | KCNQ1 act | KCNK3 block | hERG rescue | KCC2 sec1 | KCC2 bumet counter | KCC2 secondary2 | HEK293 Tl flux | KCC2 ouabain | HEK293 Tl flux2
O=C(O)CSc1nc2c(cnn2-c2ccccc2)c(=O)n1-c1ccc(Br)cc1 | i | -5.57* | i | i | i | -4.6 | 0.00549 | 0.0045 | 0.0217* | ? | 0.0112* | 0.00969
Cc1ccc(NC(=S)N/C(=N/S(=O)(=O)c2ccccc2)c2ccccc2)cc1 | i | . | i | i | i | -7.1 | 0.0201* | 0.0299* | 0.0377* | 0.024* | 0.031* | 0.0256*
S=C(Nc1ccccc1)Nc1ccc(Cl)cn1 | i | 5.8* | i | i | i | -2.0 | 0.0176 | 0.0165* | 0.0301 | 0.0105* | 0.0189 | 0.0119
COc1ccc(N=Nc2ccc(O)c3ncccc23)cc1 | i | 32* | i | i | i | -10.0 | 0.0188 | 0.0344* | 0.0319 | 0.02* | 0.0269* | 0.0189*
COc1cc(/C=C2\SC(=Nc3ccccc3)N(Cc3ccco3)C2=O)ccc1OC(C)C(=O)O (configuration not stated) | i | -0.845 | i | i | i | -10.5 | . | . | . | . | . | .
Cc1cccc(OCC(=O)Nc2ccc3oc(=O)ccc3c2)c1 | i | . | i | i | i | -3.9 | . | . | . | . | . | .
O=C(OCc1ccccn1)c1ccc(COc2ccccc2Cl)o1 | i | -5.95* | i | i | i | -8.4 | 0.00583 | 0.00473 | 0.0253* | 0.0069 | 0.0133* | 0.00887
Cc1c(-n2c(SCC(=O)O)nnc2-c2ccccc2Cl)c(=O)n(-c2ccccc2)n1C | i | 0.0455 | i | i | i | -7.9 | 0.00911 | 0.00539 | 0.0318 | 0.00757 | 0.0202 | ?
O=C(NCc1ccccc1)c1sc(=S)n2c1[nH]c(=O)c1ccccc12 | 7* | 20* | i | i | i | -15.9 | 0.0053 | 0.0649* | ? | 0.0561* | 0.0537* | 0.0452*
c1ccc(OCc2nn3c(C4CCCCC4)nnc3s2)cc1 | i | -3.65* | i | i | i | -13.1 | 0.0142 | 0.00351 | 0.0244* | ? | 0.0126* | 0.0093
CCC1CCC2(CC1)NC(CO)(CO)CO2 (configuration not stated) | i | 4.96* | i | 8* | i | -10.0 | 0.00803 | 0.00487 | 0.0278 | 0.00803 | 0.0189 | 0.0111*
Cc1nc(C)c(C(=O)N2CCCC(C(=O)c3ccc4ccccc4c3)C2)s1 (configuration not stated) | i | . | i | i | i | -9.2 | . | . | . | . | . | .
O=C(COC(=O)c1c2c(nc3ccccc13)/C(=C/c1cccc([N+](=O)[O-])c1)CCC2)NC1CCS(=O)(=O)C1 (configuration not stated) | i | 1.18 | i | i | i | -6.5 | . | . | . | . | . | .
CN=c1scc(-c2ccccc2F)n1/N=C(\C)c1cccnc1 | i | -3.91* | i | i | i | -11.6 | 0.00702 | 0.00482 | ? | 0.00773 | ? | 0.0109
C=CCN(CC=C)S(=O)(=O)c1ccc(NC(=S)NC(=O)/C=C/c2ccccc2)cc1 | i | 0.079 | i | i | i | -6.5 | . | . | . | . | . | .
CCOC(=O)c1sc2nc(C)nc(SCC(=O)N(C)C3CCS(=O)(=O)C3)c2c1C (configuration not stated) | i | 23.7* | i | i | i | -3.6 | 0.00754 | 0.06* | 0.052* | 0.0486* | 0.0479* | 0.0458*
Cc1c(C(=O)NCc2ccccn2)oc2ccc(S(=O)(=O)N3CCOCC3)cc12 | i | 5.2* | i | i | i | -34.1 | 0.00524 | ? | ? | 0.00787 | 0.0194 | 0.0109
O=C1C2Sc3[nH]c(=O)sc3C(c3ccccc3)C2C(=O)N1c1ccc(Cl)cc1 (configuration not stated) | . | -9.78* | . | . | i | . | 0.00658 | 0.013* | 0.0236* | 0.0105* | 0.0105* | 0.0106
CCOC(=O)c1sc(NC(=O)CSc2n[nH]c(-c3ccncc3)n2)c(C#N)c1C | i | -0.786 | i | i | i | 1.2 | . | . | . | . | . | .
O=C(O)CCCCCn1c(SCC(=O)c2ccc(O)c(O)c2)nc2ccsc2c1=O | i | -0.0393 | i | i | i | -11.8 | . | . | . | . | . | .
CC1Cc2ccccc2N1C(=O)CSc1nc(-c2ccco2)cc(C(F)(F)F)n1 (configuration not stated) | i | . | i | i | i | -5.2 | 0.00835 | 0.0053 | 0.033 | 0.00772 | 0.0188 | 0.0118
COc1ccccc1CNS(=O)(=O)c1ccc(-c2cc(C)no2)cc1 | i | . | i | i | i | -9.7 | . | . | . | . | . | .
COc1ccccc1-c1ccc(/C=C2\C=CC(=O)O2)o1 | i | i | i | i | i | -8.4 | . | . | . | . | . | .
COC(=O)c1ccc(COc2ccccc2OC)o1 | i | . | i | i | i | -5.5 | . | . | . | . | . | .
COc1ccc(-c2nn(C)c(=O)c3ccccc23)cc1NS(C)(=O)=O | i | . | i | i | i | -4.8 | 0.00783 | 0.00574 | 0.0299 | 0.00645 | 0.0188 | 0.00934
SMILES | KCNQ1 block | KCC2 mod | KCNK9 inh | KCNQ1 act | KCNK3 block | hERG rescue | KCC2 sec1 | KCC2 bumet counter | KCC2 secondary2 | HEK293 Tl flux | KCC2 ouabain | HEK293 Tl flux2
S=c1sc2c(Cl)ncnc2n1-c1ccccc1 | i | -4.29* | i | 8* | i | -19.0 | 0.00579 | 0.00465 | 0.0331 | 0.00728 | 0.0188 | 0.01
COc1ccccc1NC(=O)c1oc2ccc(C)cc2c1C | i | -4.74* | i | i | i | -11.1 | 0.00594 | 0.00528 | 0.0312 | 0.0081 | 0.0193 | 0.0119
Cc1cccc(C)c1NC(=O)CN(C)C(=O)CC1CC2CCC1C2 (configuration not stated) | . | . | . | . | i | . | . | . | . | . | . | .
Cc1ccc(/C=C(\NC(=O)c2ccccc2)C(=O)NC2CCN(Cc3ccccc3)CC2)o1 | i | . | i | i | i | -4.6 | . | . | . | . | . | .
COCCN1C(=O)C(O)=C(C(=O)c2ccco2)C1c1cccc(Oc2ccccc2)c1 (configuration not stated) | i | -6.94* | i | i | i | -7.1 | 0.00898 | 0.00577 | ? | 0.00631* | 0.0165* | 0.0103
O=C(Cc1ccc(NC(=O)C2CCCN(C(=O)C3CCC3)C2)cc1)Nc1cccc(C(=O)N2CCCC2)c1 (configuration not stated) | . | . | . | . | i | . | . | . | . | . | . | .
COC(=O)C1C(=O)C2=C(CC1C)NC(C)=C(C(=O)OC(C)C)C2c1ccc(C)o1 (configuration not stated) | i | . | i | i | i | -14.0 | 0.0092 | 0.00541 | 0.0294 | 0.00707 | 0.0203 | 0.00924
Cc1cc(=O)[nH]c2ccc(Cl)cc12 | i | . | i | i | i | -11.8 | 0.00977 | 0.0052 | 0.0372 | 0.00437 | 0.0214 | 0.0109
